# Source: PubChem
# Many of the other results were omitted from the sample, so hits are more common in it than they were.
# HUVEC inhibit: inhibitors of HUVEC proliferation, primary screen, cell-based, 384-well. CellTiter-Glo luminescence, 72 h; stronger effect = lower value. viability, % at 10 µM (by protocol). hit rate 1.1% among 86,000;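 active = viability at or below 30%; inactive = viability above 30%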;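 note: 100% = median luminescence of DMSO-only cell control wells on each plate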
# HCT116 bCat-KO: primary screen for growth suppressors in beta-catenin knockout HCT116 cells (colon tumor, human); AID 818, 2007; hit rate 1.5% among 140,000; HCT116 beta-catenin knockout viability, CellTiter-Glo, 60 h; stronger effect = lower value; viability, % at 10 µM;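 active = viability at or under a set limit, the compound median less 4 SD, cut at about 6% in these data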;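 note: 0% = Hyamine 1622 control at 20 µM and 100% = untreated cell control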
# PTEN del growth: growth suppression of PTEN-null HCT116, primary screen, cell-based, CellTiter-Glo | HCT116 PTEN-null viability, 60 h; stronger effect = lower value | viability, % at 10 µM | hit rate 1.2% among 140,000;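 active = viability at or below a set limit, 4 SD under the median of all tested compounds, cut at about 3.7% in these data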;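 note: PTEN knockout HCT116 line with beta catenin targeted HCT116 as companion control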
# H69AR inhibit: proliferation blockers of H69AR lung cancer cells, primary screen, cell-based, human, 86K library | H69AR lung tumor viability, ATP luminescence, 72 h; stronger effect = lower value | viability, % at 10 µM | AID 598, 2007 | hit rate 6% among 85,000;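 active = viability at or below 40%; inactive = viability above 40%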;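 note: multidrug resistant small cell line overexpressing MRP-1 efflux transporter; 100% = mean luminescence of untreated control wells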
# Lung fibro prol: antiproliferative effect on LL 47 fibroblasts – human, LL 47 cells, CellTiter-Glo luminescence, primary screen. hit rate 1.1% among 85,000. LL 47 human lung fibroblast viability, ATP luminescence; stronger effect = lower value. AID 719, 2007. viability, % at 10 µM;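 active = viability at or below 50% in the single dose screen; inactive = viability above 50%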;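 note: compound exposure lasted 72 h before the ATP readout; 100% = median luminescence of untreated cell-only wells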
#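 Times – overnight cell rest, 72 h compound treatment at 37 °C · Test system – human lung fibroblast line LL 47, low passage · Amount – 1,150 cells in each well · Controls – cell-only wells, no compound · Doses – 0.1% DMSO in all compound wells · Measured by – CellTiter-Glo luminescence · Buffer or medium – IMEM plus 15% FBS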
# Numbers without * were called inactive; / = no result shown.
SMILES,HUVEC inhibit,HCT116 bCat-KO,PTEN del growth,H69AR inhibit,Lung fibro prol
COc1cc(OC)c(C2=NOC(C(=O)NCc3ccc4c(c3)OCO4)C2)cc1Cl (centres undefined),60,64,60,22*,92
CC(NC(=O)c1ccccc1)c1nc2ccccc2n1Cc1ccccc1F (centres undefined),103,76,66,12*,92
Cc1ccc(NC(=O)C2(c3ccccc3)CCOCC2)c([N+](=O)[O-])c1,/,86,98,/,/
CCC(C)NS(=O)(=O)c1ccc(OCC(=O)N2CCCCC2)cc1 (centres undefined),98,91,87,106,109
N#C/C(=C(/O)COC(=O)CCC1CCCCC1)c1nc2ccccc2[nH]1,74,17,16,25*,60
CC1(C)N=C(SCC(=O)Nc2ccc(Cl)cc2)C(c2ccccc2)=N1,84,65,72,50,94
S=C(Nc1ccc2cn[nH]c2c1)Nc1ccccc1Cl,/,93,100,/,/
COc1cc2c(cc1OC)C(c1ccc3c(c1)OCO3)C1=C(CC(C)(C)CC1=O)N2 (centres undefined),81,79,74,63,96
CCn1c(Sc2nc(C)nc3scc(-c4cccs4)c23)n[nH]c1=O,81,26,23,2.8*,63
COc1ccc(CC(=O)NCc2nnc(SCc3ccc(C)cc3)n2C)cc1,/,93,90,/,/
COc1ccc(-n2c(N)c(C(=O)NCc3ccco3)c3nc4ccccc4nc32)c(OC)c1,69,67,72,32*,89
O=C(NCC1CCCO1)c1ccc(CS(=O)(=O)c2ccc(Cl)cc2)o1 (centres undefined),93,89,103,96,93
CCOC(=O)c1ccc2c(c1)nc(SCc1cn3ccsc3n1)n2CC,96,83,96,86,94
CC1=C(C(=O)Nc2cc(-c3cccc(F)c3)[nH]n2)C2(CCCCC2)OC1=O,77,58,74,32*,76
O=C(CN1CCN(S(=O)(=O)c2ccc(F)cc2)CC1)Nc1ccc2c(c1)OCO2,91,107,98,116,48*
Cc1nn(Cc2cccc(C(=O)NC34CC5CC(CC(C5)C3)C4)c2)c(C)c1Br,29*,77,79,98,91
Cc1ccc(/C=C/C(=O)N2CCC(Cc3ccccc3)CC2)cc1,/,96,91,/,/
O=S(=O)(/N=C(/Sc1ccccc1)c1ccccc1)c1ccccc1,66,94,90,26*,50
COc1cc(CNC(C)(C)CO)cc(Br)c1OCc1ccc(Cl)cc1Cl,/,1.3*,1.6*,/,/
CCOc1ccc(N(CC(=O)Nc2cccc(F)c2)S(=O)(=O)c2c(C)noc2C)cc1,86,64,66,30*,75
COc1ccc(C2C(C(=O)OC3CCCCC3)=C(C)Nc3nnnn32)c(OC)c1OC (centres undefined),100,66,69,7.3*,93
O=C(c1cc2n(n1)C(C(F)(F)F)CC(c1ccco1)N2)N1CCN(c2ccccn2)CC1 (centres undefined),98,98,101,96,106
COc1cc(/C=C(/C(=O)c2cccs2)c2nc3ccccc3[nH]2)ccc1O,38,3.8*,2.0*,2.0*,11*
CC(C)(C)c1cnnn1-c1ccc(C(=O)CCl)cc1,40,102,93,1.6*,16*
CN1CC=C2C(C#N)=C(N)C(C#N)(C#N)C(c3cccc(Cl)c3Cl)C2C1 (centres undefined),71,84,89,15*,78
COc1ccc(Br)cc1CNc1ccc(O)cc1,88,83,66,36*,100
CCCCN(C(=S)NC(=O)c1cc(OC)c(OC)c(OC)c1)c1c(N)n(Cc2ccccc2)c(=O)[nH]c1=O,/,101,96,/,/
S=C(NCc1ccco1)N1CCN(Cc2ccc(Cl)cc2Cl)CC1,/,79,81,/,/
CCOc1cc(CNc2ccc(N3CCCC3)cc2)cc(Cl)c1OC,/,50,63,/,/
